Active and inactive are the calls of the source. The rule behind the calls is not given here.
Experiments:
RAW264.7 [1] = experiment: Anti-inflammatory activity in mouse RAW264.7 cells assessed as inhibition of LPS-induced IL-6 production at 10 to 40 uM preincubated for 2 hrs followed by LPS addition measured after 20 hrs by ELISA; assay type: functional, cell-based
Method in brief: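 RAW264.7 cells are pretreated 2 h with compound at 40 or 10 μM, then held with or without LPS (1 μg mL–1) for 20 h. Supernatant IL-6 is quantified by ELISA. Results are means ± SD (n = 3) of at least three independent experiments.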

RAW264.7 [2] = experiment: Anti-inflammatory activity in mouse RAW264.7 cells assessed as inhibition of LPS-induced NO production at 40 uM preincubated for 2 hrs followed by LPS addition measured after 20 hrs by Griess assay relative to control; assay type: functional
Method in brief: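 Macrophages (RAW264.7) are pretreated 2 h with compound at 40 μM, then held with or without LPS (1 μg mL–1) for 20 h. Released NO is measured with Griess reagent. Results are means ± SD (n = 3) from at least three independent experiments.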

[3] = Cytotoxicity against mouse RAW264.7 cells assessed as cell viability at 40 uM after 24 hrs by MTT assay relative to control; assay type: cell-based; conditions: read-out: Activity
Mus musculus [4] = experiment: Anti-inflammatory activity in C57BL6 mouse model of CCl4-induced hepatic fibrosis assessed as reduction in inflammatory cell infiltration in hepatic tissue at 0.1 mg/kg, ig administered 2 times per week for 4 weeks by H and E staining based assay; assay type: functional, organism-based
Method in brief: (§1)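 Male SPF C57BL6 mice (20 ± 2 g), acclimatized for at least one week under controlled temperature, humidity and light cycle. Hepatic fibrosis was induced with CCl4, with control and model groups run alongside. Liver tissue was H&E-stained and examined by light microscopy for inflammatory cell infiltration, hepatocyte degeneration and fibrosis.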

Mus musculus [5] = experiment: Anti-inflammatory activity in C57BL6 mouse model of CCl4-induced hepatic fibrosis assessed as reduction in hepatic fibrosis at 0.1 mg/kg, ig administered 2 times per week for 4 weeks by H and E staining based assay; assay type: functional, organism-based; method in brief: as §1
Mus musculus [6] = experiment: Anti-inflammatory activity in C57BL6 mouse model of CCl4-induced hepatic fibrosis assessed as reduction in blue collagen fibers in hepatic tissue at 0.1 mg/kg, ig administered 2 times per week for 4 weeks by masson staining based assay; assay type: functional, organism-based
Method in brief: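 Male SPF C57BL6 mice (20 ± 2 g), housed at 22 ± 2 °C and 50% humidity with a 12 h light/dark cycle, acclimatized for at least one week. CCl4-induced hepatic fibrosis model, groups compared with untreated control and CCl4 model groups. Liver sections were Masson-stained, and blue collagen fibers were scored by light microscopy.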

RAW264.7 [7] = experiment: Anti-inflammatory activity in mouse RAW264.7 cells assessed as inhibition of LPS-induced iNOS protein expression measured after 20 hrs by Western blot analysis; assay type: functional, cell-based
Method in brief: (§2)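 RAW264.7 cells are treated with graded concentrations of test article, then held with or without LPS (1 μg mL–1) for 20 h. iNOS and COX-2 protein are measured. The NF-κB inhibitor Bay 11-7082 (20 μM) serves as reference. Results are means ± SD (n = 3) of at least three independent experiments.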

[8] = biological target: Transcription factor p65 (Mus musculus) (UniProt Q04207); experiment: Inhibition of LPS-induced NF-kB p65 phosphorylation in mouse RAW264.7 cells at 10 to 30 uM after 30 mins by Western blot analysis; assay type: cell-based
Method in brief: (§3)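 RAW264.7 cells are exposed to 10–30 μM test article plus LPS (1 μg mL–1) for 30 min. Total and phosphorylated proteins are probed by western blot: NF-κB p65 and IκB, with Bay 11-7082 (20 μM) as reference, and JNK, ERK1/2 and p38 MAPK. Results are means ± SD (n = 3) from at least three independent experiments.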

Mus musculus [9] = experiment: Anti-inflammatory activity in C57BL6 mouse model of CCl4-induced hepatic fibrosis assessed as reduction in hepatic fibrosis at 100 to 200 mg/kg, ig administered 2 times per week for 4 weeks by H and E staining based assay; assay type: functional, organism-based
Method in brief: (§4)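 Male SPF C57BL6 mice (20 ± 2 g) are acclimatized at least one week at 22 ± 2 °C, 50% humidity, 12 h light/dark, with free food and water. CCl4 induces hepatic fibrosis. Groups are control, model, colchicine 0.1 mg kg–1, and test article at 100 or 200 mg kg–1. Liver sections are scored by light microscopy after H&E and Masson staining.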

[10] = biological target: Transcription factor p65 (Mus musculus) (UniProt Q04207); experiment: Inhibition of LPS-induced NF-kB p65 nuclear tanslocation in mouse RAW264.7 cells at 20 to 30 uM preincubated for 1 hr followed by LPS addition measured after 3 hrs by DAPI staining based immunofluorescence assay; assay type: cell-based
Method in brief: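 For p65 nuclear translocation, RAW264.7 cells are pretreated 1 h with test article, then stimulated with LPS (1 μg mL–1) for 3 h before immunofluorescence imaging.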

[11] = Inhibition of LPS-induced IkBalpha phosphorylation in mouse RAW264.7 cells at 10 to 30 uM after 30 mins by Western blot analysis
RAW264.7 [12] = experiment: Anti-inflammatory activity in mouse RAW264.7 cells assessed as inhibition of LPS-induced COX2 protein expression measured after 20 hrs by Western blot analysis; assay type: functional, cell-based; method in brief: as §2
Mus musculus [13] = experiment: Anti-inflammatory activity in C57BL6 mouse model of CCl4-induced hepatic fibrosis assessed as reduction in inflammatory cell infiltration in hepatic tissue at 100 to 200 mg/kg, ig administered 2 times per week for 4 weeks by H and E staining based assay; assay type: functional, organism-based; method in brief: as §4
Mus musculus [14] = experiment: Anti-inflammatory activity in C57BL6 mouse model of CCl4-induced hepatic fibrosis assessed as reduction in blue collagen fibers in hepatic tissue at 100 to 200 mg/kg, ig administered 2 times per week for 4 weeks by masson staining based assay; assay type: functional, organism-based; method in brief: as §4
RAW264.7 [15] = experiment: Inhibition of LPS-induced ERK phosphorylation in mouse RAW264.7 cells after 30 mins by Western blot analysis; assay type: cell-based; method in brief: as §3

Transcription factor p65 (Mus musculus), sequence (Q04207 whole entry): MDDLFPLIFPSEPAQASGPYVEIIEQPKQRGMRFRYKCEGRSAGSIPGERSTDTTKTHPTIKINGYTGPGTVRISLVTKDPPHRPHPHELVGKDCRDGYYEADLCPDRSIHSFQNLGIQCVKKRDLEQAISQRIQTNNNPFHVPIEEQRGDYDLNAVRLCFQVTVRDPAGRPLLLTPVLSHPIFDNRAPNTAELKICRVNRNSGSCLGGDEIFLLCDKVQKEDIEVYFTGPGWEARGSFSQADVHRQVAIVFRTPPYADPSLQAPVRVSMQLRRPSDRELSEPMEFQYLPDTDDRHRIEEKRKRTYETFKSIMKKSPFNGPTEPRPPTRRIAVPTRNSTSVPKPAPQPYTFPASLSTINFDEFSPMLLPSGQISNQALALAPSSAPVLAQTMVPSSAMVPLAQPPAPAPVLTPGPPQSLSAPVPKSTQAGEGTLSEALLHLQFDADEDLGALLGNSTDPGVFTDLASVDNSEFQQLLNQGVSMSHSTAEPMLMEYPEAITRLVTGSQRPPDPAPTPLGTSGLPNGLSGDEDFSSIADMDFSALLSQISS

Row | Compound | inhibition (RAW264.7 [1]) | inhibition (RAW264.7 [2]) | viability at 24 h, 40 µM [3] | also measured
1 | CC1(C)[C@@H](O)CC[C@]2(C)[C@H]3C(=O)C=C4[C@H]5C[C@@](C)(C(=O)O)CC[C@]5(C)CC[C@@]4(C)[C@]3(C)CC[C@@H]12 [18alpha-GLYCYRRHETINIC ACID] | Active | Active | > 96% | –
2 | CC1(C)[C@@H](O)CC[C@]2(C)[C@H]3C(=O)C=C4[C@@H]5C[C@@](C)(C(=O)O)CC[C@]5(C)CC[C@@]4(C)[C@]3(C)CC[C@@H]12 [ENOXOLONE] | Active | Active | > 96% | –
3 | COc1cc2c(c(OC)c1OC)-c1ccc(OC)c(=O)cc1[C@@H](NC(C)=O)CC2 | – | – | – | Activity (Mus musculus [4]): Active; Activity (Mus musculus [5]): Active; Activity (Mus musculus [6]): Active
4 | CC1(C)[C@@H](O[C@H]2O[C@H](C(=O)O)[C@@H](O)[C@H](O)[C@H]2O)CC[C@]2(C)[C@H]3C(=O)C=C4[C@H]5C[C@@](C)(C(=O)O)CC[C@]5(C)CC[C@@]4(C)[C@]3(C)CC[C@@H]12 | Active | – | > 96% | inhibition (RAW264.7 [7]): Dose-dependent effect; inhibition [8]: Active; Activity (Mus musculus [9]): Active; inhibition at 40 µM (RAW264.7 [2]): > 70%; inhibition [10]: Active; inhibition [11]: Active; inhibition (RAW264.7 [12]): Dose-dependent effect; Activity (Mus musculus [13]): Active; Activity (Mus musculus [14]): Active; inhibition (RAW264.7 [15]): Dose-dependent effect
5 | CC1(C)[C@@H](O[C@H]2O[C@H](C(=O)O)[C@@H](O)[C@H](O)[C@H]2O[C@@H]2O[C@H](C(=O)O)[C@@H](O)[C@H](O)[C@H]2O)CC[C@]2(C)[C@H]3C(=O)C=C4[C@H]5C[C@@](C)(C(=O)O)CC[C@]5(C)CC[C@@]4(C)[C@]3(C)CC[C@@H]12 | Active | Active | > 96% | –
6 | CC1(C)[C@@H](O[C@H]2O[C@H](C(=O)O)[C@@H](O)[C@H](O)[C@H]2O)CC[C@]2(C)[C@H]3C(=O)C=C4[C@@H]5C[C@@](C)(C(=O)O)CC[C@]5(C)CC[C@@]4(C)[C@]3(C)CC[C@@H]12 | Active | Active | > 96% | –
7 | CC1(C)[C@@H](O[C@H]2O[C@H](C(=O)O)[C@@H](O)[C@H](O)[C@H]2O[C@@H]2O[C@H](C(=O)O)[C@@H](O)[C@H](O)[C@H]2O)CC[C@]2(C)[C@H]3C(=O)C=C4[C@@H]5C[C@@](C)(C(=O)O)CC[C@]5(C)CC[C@@]4(C)[C@]3(C)CC[C@@H]12 [GLYCYRRHIZIN] | Active | Active | > 96% | –
